How the values were obtained:
Format in all cases: functional
[1] = organism: Cavia porcellus; experiment: In vitro bradycardiac activity on isolated right atrium of guinea pig.; details: Cardiac atrium
How it was run: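 Male Hartley guinea pigs (250–400 g); spontaneously beating right atria in Tyrode's solution at 37 °C, 95% O2/5% CO2, 1 g tension, 90 min equilibration. Compound added cumulatively at 45 min intervals; beat rate counted from isometric contraction. Value = concentration giving 30% reduction from initial spontaneous rate; mean ± SEM, three to six experiments.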

[2] = system: Rattus norvegicus; experiment: In vivo effect on mean blood pressure of anesthetized rats following 3 mg/kg i.v.; details: route intravenous
How it was run: (§1)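 Male Wister rats (270–350 g), anesthetized (pentobarbital ip per methods; urethane per text). Compound at 3 mg/kg (salt form) in aqueous solution or saline, iv via jugular vein catheter. HR taken from the blood-pressure pulse wave; MBP = DBP + (SBP−DBP)/3. Maximal percent change from initial value; mean ± SEM, three to four experiments.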

[3] = system: Rattus norvegicus; experiment: In vivo effect on heart rate of anesthetized rats following 3 mg/kg i.v.; details: route intravenous; how it was run: as §1

SMILES | EC30 [1] [nM] | Change [2] [%] | Change [3] [%]
COc1cc2c(cc1OC)C(=O)N([C@@H]1CCCN(CCCOc3ccc4c(c3)OCO4)C1)CC2.Cl | 79 | -13 | -55
COc1cc2c(cc1OC)C(=O)N([C@H]1CCCN(CCCOc3ccc4c(c3)OCO4)C1)CC2.Cl | 68 | -23 | -53
COc1ccc(C(=O)N(C)C2CCCN(CCCOc3ccc4c(c3)OCO4)C2)cc1OC (stereo not given) | 3500 |  | 
COC(=O)c1ccc(OCCCN2CCCC(N3CCc4cc(OC)c(OC)cc4C3=O)C2)cc1.Cl (stereo not given) | 110 | -2.3 | -30
COc1cc2c(cc1OC)C(=O)N(C1CCCN(CCCOc3ccc(F)cc3)C1)CC2.Cl (stereo not given) | 240 | -17 | -39
COc1cc2c(cc1OC)C(=O)N(C1CCCN(CCCOc3ccc(Cl)cc3)C1)CC2.Cl (stereo not given) | 350 | -12 | -32
COc1ccc(OCCCN2CCCC(N3CCc4cc(OC)c(OC)cc4C3=O)C2)cc1OC.Cl (stereo not given) | 110 | -18 | -56
COc1cc2[nH]c(=O)n(C3CCCN(CCCOc4ccc5c(c4)OCO5)C3)c(=O)c2cc1OC (stereo not given) | 920 |  | 
COc1cc2c(cc1OC)C(=O)N(C1CCCN(CCCOc3ccc(C)cc3)C1)CC2.Cl (stereo not given) | 140 | -12 | -37
COc1cc2c(cc1OC)C(=O)N(C1CCCN(CCCOc3ccc(O)cc3)C1)CC2 (stereo not given) | 890 |  | 
COc1cc2c(cc1OC)C(=O)N(C1CCCN(CCCOc3ccc(OCc4ccccc4)cc3)C1)CC2 (stereo not given) | 1300 |  | 
COc1cc2c(cc1OC)C(=O)N(C1CCCN(CCCOc3ccc(NC(C)=O)cc3)C1)CC2 (stereo not given) | 760 |  | 
COc1cc2c(cc1OC)C(=O)N(C1CCCN(CCCOc3cc(OC)c(OC)c(OC)c3)C1)CC2 (stereo not given) | 1600 |  | 
COc1cc2c(cc1OC)C(=O)N(C1CCCN(CCCOc3ccc([N+](=O)[O-])cc3)C1)CC2.Cl (stereo not given) | 270 | 41 | -5.6
COc1cc2c(cc1OC)C(=O)N(C1CCCN(CCCOc3ccc4c(c3)CCC4)C1)CC2 (stereo not given) | 890 |  | 
COc1cc2ncn(C3CCCN(CCCOc4ccc5c(c4)OCO5)C3)c(=O)c2cc1OC.Cl (stereo not given) | 260 | -20 | -34
COc1cccc(OCCCN2CCCC(N3CCc4cc(OC)c(OC)cc4C3=O)C2)c1.Cl (stereo not given) | 140 | -11 | -47
COc1cc2c(cc1OC)C(=O)N(C1CCCN(CCCOc3ccccc3OC)C1)CC2 (stereo not given) | 390 |  | 

SMILES | EC30 [1] [nM] | Change [2] [%] | Change [3] [%]
COc1ccc(OCCCN2CCCC(N3CCc4cc(OC)c(OC)cc4C3=O)C2)cc1.Cl (stereo not given) | 99 | -16 | -49
COc1cc2c(cc1OC)C(=O)N(C1CCCN(CCCOc3ccc(OC(C)C)cc3)C1)CC2 (stereo not given) | 330 |  | 
COc1cc2c(cc1OC)C(=O)N(C1CCCN(CCCOc3ccc(C#N)cc3)C1)CC2.Cl (stereo not given) | 240 | -6.8 | -23
COc1ccc(C(=O)NC2CCCN(CCCOc3ccc4c(c3)OCO4)C2)cc1OC.Cl (stereo not given) | 420 | -11 | -29
COc1cc2c(cc1OC)C(=O)N(C1CCCN(CCCOc3ccc(C(F)(F)F)cc3)C1)CC2 (stereo not given) | 790 |  | 
COc1cc2ccn(C3CCCN(CCCOc4ccc5c(c4)OCO5)C3)c(=O)c2cc1OC.Cl (stereo not given) | 200 | 11 | -26
COc1cc2c(cc1OC)C(=O)N(C1CCCN(CCCOc3ccccc3)C1)CC2.Cl (stereo not given) | 390 | 3.2 | -32
COc1cc2c(cc1OC)C(=O)N(C1CCCN(CCCOc3ccc4c(c3)OCO4)C1)CC2.Cl (stereo not given) | 67 | -14 | -48
COc1cc2c(cc1OC)C(=O)N(C1CCCN(CCCOc3ccc4[nH]ccc4c3)C1)CC2 (stereo not given) | 360 |  | 
COc1cc2c(cc1OC)C(=O)N(C1CCCN(CCCOc3ccc(C(N)=O)cc3)C1)CC2 (stereo not given) | 5700 |  | 
COc1cc2c(cc1OC)CN(C1CCCN(CCCOc3ccc4c(c3)OCO4)C1)CC2.Cl (stereo not given) | 250 | -7.1 | -47
COc1cc2c(cc1OC)C(=O)N(C1CCCN(CCCOc3ccc(Br)cc3)C1)CC2 (stereo not given) | 470 |  | 
CCCOc1ccc(OCCCN2CCCC(N3CCc4cc(OC)c(OC)cc4C3=O)C2)cc1 (stereo not given) | 270 |  | 
COc1cc2c(cc1OC)C(=O)N(C1CCCN(CCCOc3ccc(N)cc3)C1)CC2 (stereo not given) | 1600 |  | 
CCOc1ccc(OCCCN2CCCC(N3CCc4cc(OC)c(OC)cc4C3=O)C2)cc1.Cl (stereo not given) | 97 | -7.8 | -49
COc1cc2c(cc1OC)C(=O)N(C1CCCN(CCCOc3ccc4c(c3)OCCO4)C1)CC2.Cl (stereo not given) | 130 | -12 | -44
COc1ccc(CCN(C)CCCN2CCc3cc(OC)c(OC)cc3CC2=O)cc1OC.Cl [ZATEBRADINE HYDROCHLORIDE] | 260 | 5.4 | -47

— ChEMBL document CHEMBL1145139, “Synthesis and pharmacological evaluation of 1-oxo-2-(3-piperidyl)-1,2,3,4- tetrahydroisoquinolines and related analogues as a new class of specific bradycardic agents possessing I(f) channel inhibitory activity” (2003)
